Series [1] concerns the target T1, FAK (Homo sapiens, UniProt Q05397). The experiment in a line: Western blot of FAK-Tyr-397 phosphorylation in suspended Caco-2 cells. The class given is cell-based. Summed up: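 Caco-2 cells held in suspension on plates pre-coated with 1% heat-inactivated BSA to avoid adhesion-driven FAK activation. Treated with compound (100 pM–1000 nM) or H2O for 1 h at 37 °C, then lysed. Lysates resolved by 10% SDS-PAGE on nitrocellulose, probed for pTyr-397 FAK with total FAK as loading control. Read-out: pTyr-397/FAK fold change; n = 4–8.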

Series [2] concerns the target T1, FAK. To be noted: 10 nM, suspended Caco-2 cells; ref Wang et al., 2019b; cited from earlier work.
A further series concerns Caco-2 cells. To be noted: in vitro; ref Wang et al., 2019b; cited from earlier work.

Structures are written as SMILES. Read-outs that look alike come from different tables or passages of the source.

T1 sequence (Q05397 whole entry): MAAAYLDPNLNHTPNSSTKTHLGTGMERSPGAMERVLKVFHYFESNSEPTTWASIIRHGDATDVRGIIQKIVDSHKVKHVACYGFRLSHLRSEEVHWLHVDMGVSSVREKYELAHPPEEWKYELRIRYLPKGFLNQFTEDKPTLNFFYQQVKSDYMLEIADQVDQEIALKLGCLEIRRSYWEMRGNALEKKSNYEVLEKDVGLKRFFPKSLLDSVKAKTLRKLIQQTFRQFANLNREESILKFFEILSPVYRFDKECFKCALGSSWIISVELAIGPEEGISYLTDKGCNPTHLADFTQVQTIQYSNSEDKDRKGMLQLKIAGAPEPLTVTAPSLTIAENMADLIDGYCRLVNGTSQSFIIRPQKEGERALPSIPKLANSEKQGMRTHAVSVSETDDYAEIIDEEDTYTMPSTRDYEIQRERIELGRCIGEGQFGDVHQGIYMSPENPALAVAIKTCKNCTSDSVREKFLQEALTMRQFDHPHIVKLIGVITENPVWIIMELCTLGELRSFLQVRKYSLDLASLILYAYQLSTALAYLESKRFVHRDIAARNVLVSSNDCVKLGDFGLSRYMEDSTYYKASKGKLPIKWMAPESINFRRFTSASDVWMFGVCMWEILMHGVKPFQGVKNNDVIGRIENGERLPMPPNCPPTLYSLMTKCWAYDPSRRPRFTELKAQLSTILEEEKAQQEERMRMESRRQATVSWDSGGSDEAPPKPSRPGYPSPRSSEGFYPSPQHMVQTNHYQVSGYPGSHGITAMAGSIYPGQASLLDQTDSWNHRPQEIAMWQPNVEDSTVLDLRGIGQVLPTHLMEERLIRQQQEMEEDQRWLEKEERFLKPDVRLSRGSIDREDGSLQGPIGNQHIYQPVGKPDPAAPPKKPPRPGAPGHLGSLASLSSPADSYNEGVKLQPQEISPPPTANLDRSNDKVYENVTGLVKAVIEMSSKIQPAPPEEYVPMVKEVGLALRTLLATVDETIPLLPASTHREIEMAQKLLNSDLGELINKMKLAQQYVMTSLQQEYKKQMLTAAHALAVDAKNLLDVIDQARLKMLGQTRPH

Take `COc1ccc(C2CCCN2C(=O)Nc2cc(C(F)(F)F)ccc2N2CCOCC2)cc1` (stereo not shown) [ZN40099027]: the “FAK activation (positive control)” value on FAK [1] (100 nM, Caco-2 cells) is “activates FAK”. In addition, on FAK [2], the FAK activation is 14.8%. Besides, the “lowest concentration stimulating Caco-2 cell monolayer wound closure” value with Caco-2 cells was 10 nM.

For `CN(C)C(CNC(=O)Nc1cc(C(F)(F)F)ccc1N1CCOCC1)c1ccncc1` (stereo not shown) [M64, 1-(2-(dimethylamino)-2-(pyridin-4-yl)ethyl)-3-(2-morpholino-5-(trifluoromethyl)phenyl)urea], on FAK [1] (10–1000 nM), the FAK activation result was “did not activate FAK”.

These data come from PMC9827036 (Current Research in Pharmacology and Drug Discovery, 2022).
